Sampled rows, rich in hits. Any-hit rate of the full collection: about 2.6%.
FGF22 binding – FGF22 (human) thermal shift binding. activity (Tm shift, normalised), % at 9.99 µM. Q9HCT0. 1.5% of 340,000 active. AID 651658. recombinant FGF22 thermal shift, SYPRO orange fluorescence; percent of sucrose octasulfate shift, DMSO zero;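 active = mean Tm shift, scaled 0 neutral to 100 positive control, at about 1.3% or above, every replicate too, limit read from the data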
CASP6 VEID inh – blocks human caspase-6 cleavage activity; 0.53% of 350,000 active; P55212; purified caspase-6, Z-VEID-R110 cleavage fluorescence; inhibition, % at 12.5 µM; AID 686996;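 active = mean inhibition across replicates at least about 35%, with every replicate also reaching that limit, limit read from the data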;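 also: 0% = median of neutral control wells and 100% = no fluorescence left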
Target sequence (P55212 24-179 limits assumed): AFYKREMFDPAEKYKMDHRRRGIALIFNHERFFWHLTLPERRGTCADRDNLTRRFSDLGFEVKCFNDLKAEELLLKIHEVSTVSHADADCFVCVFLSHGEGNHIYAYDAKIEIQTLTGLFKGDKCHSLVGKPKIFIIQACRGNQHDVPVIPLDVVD
Target sequence (P55212 194-293 limits assumed): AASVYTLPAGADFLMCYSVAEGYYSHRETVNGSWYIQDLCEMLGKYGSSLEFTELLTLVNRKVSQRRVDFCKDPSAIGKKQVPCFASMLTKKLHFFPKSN
NSD2 HMT inh – inhibitors of human histone methyltransferase NSD2. 0.54% of 310,000 active. NSD2 peptide methylation, AlphaScreen, 120 min. inhibition, % at 12.5 µM; in the data active = inhibition above about 50%
UCH37 DUB inh – inhibitors of human deubiquitinating enzyme UCH37 | Q9Y5K5 | purified proteasome/UCH37, Ub-AMC cleavage fluorescence | inhibition, % (no concentration beside the values) | 0.33% of 330,000 active;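 active = mean inhibition over replicate wells above about 20%, limit read from the data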;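 also: 0% = compound-free wells with enzyme and 100% = wells lacking proteasome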
Target sequence (Q9Y5K5 whole entry, looked up): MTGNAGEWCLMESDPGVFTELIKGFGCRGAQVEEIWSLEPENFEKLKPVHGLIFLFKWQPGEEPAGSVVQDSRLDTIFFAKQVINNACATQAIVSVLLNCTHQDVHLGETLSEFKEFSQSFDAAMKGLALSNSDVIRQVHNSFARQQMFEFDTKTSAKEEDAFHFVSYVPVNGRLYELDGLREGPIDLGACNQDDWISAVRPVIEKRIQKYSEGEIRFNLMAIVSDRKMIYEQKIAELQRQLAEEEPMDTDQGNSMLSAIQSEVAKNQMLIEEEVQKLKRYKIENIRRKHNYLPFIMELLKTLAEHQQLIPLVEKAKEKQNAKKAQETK
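Assay system: Proteasome-bound UCH37. Buffer or medium: pH 7.4 Tris-HCl (50 mM) with ovalbumin, ATP-MgCl2, DTT. Incubation: 30 min preincubation with enzyme, 25 min cleavage at room temperature. Measured by: fluorescence, ex 355 nm, em 460 nm. Read-out basis: percent inhibition. Control set: wells without proteasome as full block, compound-free enzyme plus substrate as uninhibited.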
SIRT5 block – sirtuin-5 (human) deacylase inhibition; Purified SirT5, succinyl-peptide AMC, trypsin-coupled fluorescence; inhibition, % at 15 µM; 1.1% of 330,000 active; AID 652115; in the data active = inhibition above about 15%
* marks the source's active call; other numbers are inactive results; · = not tested or not shown; ! = a repeat was not active.

SMILES	FGF22 binding	CASP6 VEID inh	NSD2 HMT inh	UCH37 DUB inh	SIRT5 block
COc1ccccc1C1CC(c2ccc(Br)cc2)=NN1C(=O)c1cccnc1 (stereo not given)	·	·	-0.7	2.3	·
C[C@H](CO)N1C[C@H](C)[C@H](CN(C)Cc2ccc(F)cc2)Oc2ncc(-c3cccc(C(F)(F)F)c3)cc2C1=O	-0.2	4.4	·	·	-1.6
COc1ccccc1C(=O)Nc1ccc2ccccc2c1	-0.2	-2.1	·	4.5	4.5
S=c1[nH]nc(C2CCCCC2)n1N=Cc1ccccn1	·	·	·	2.6	·
CCSc1nc(-c2ccccc2)c(C#N)c(=O)[nH]1	·	·	0.3	2.3	·
CCOc1ccc(CN2CCN(Cc3nc(C(C)C)cs3)CC2CCO)cc1 (stereo not given)	42.9*	-0.2	-2.0	2.3	-4.6
CC1(C(=O)NS(=O)(=O)c2ccccc2)CCN1C(=O)Cc1cccc2ccccc12 (stereo not given)	-0.2	0.8	-0.1	·	1.1
C/C(=N\NC(=O)c1ccc(CSc2nncn2C)cc1)c1cccs1	43.3*	1.6	20.9	·	-1.7
CCOC(=O)C=c1sc(=Cc2c(OC)ccc3ccccc23)c(=O)n1CC(=O)NCC1CCCO1 (stereo not given)	·	·	·	-2.9	·
CCCNC(=O)C[C@@H]1CC[C@H]2[C@@H](COc3ccc(NC(=O)Nc4c(C)noc4C)cc3C(=O)N2C)O1	-0.1	-1.2	·	·	-5.9
O=C(CN1CCN(S(=O)(=O)c2ccc(F)cc2)CC1)c1ccc(O)c(O)c1	40.5	5.0	·	4.9	-1.1
CC(C)=N/N=c1\scc(C)n1Cc1ccco1	42.9*	-4.0	5.8	·	-6.8
C/C=C/c1ccc2c(c1)O[C@@H](CN(C)C(=O)Nc1ccc(C(F)(F)F)cc1)[C@@H](C)CN([C@H](C)CO)S2(=O)=O	1.4*	-0.7	·	·	8.7
COCCNC(=O)/C(C#N)=C/c1ccc(O)c([N+](=O)[O-])c1	43.2*	0.1	14.1	19.8	-0.2
Cc1ccc(-c2ccc([C@H]3[C@H](CO)N4C(=O)CN(C(=O)c5ccc(F)cc5)C[C@@H]34)cc2)cc1	1.0	3.8	·	·	-0.6
C=C(C)CN(CC)C(=O)c1ccc(OC2CCN(S(=O)(=O)N(C)C)CC2)cc1	0.6	-0.4	-0.1	1.2	17.0*
O=C(NCC1CC1)c1cc2c(c(-c3cccc(-c4ccccc4F)c3)n1)[C@@H](CCO)N(C(=O)CC1CC1)C2	-0.1	0.5	·	·	15.3*
CCOC(=O)C1(CCCc2ccccc2)CCN(C(=O)c2cnc(C)cn2)CC1	44.2*	1.6	-2.2	2.1	-1.5
CC1CCCC(NC(=O)COC(=O)/C=C/c2ccc([N+](=O)[O-])cc2)C1C (stereo not given)	-0.1	0.5	-1.4	3.1	0.4
O=C1Cc2ccccc2C(=O)N1c1ccc(F)cc1Cl	-0.5	44.1*	14.8	-14.0	0.2
CCOC(=O)C1CCN(c2nc(C)cc(C)c2C#N)CC1	0.0	·	-2.2	-1.8	9.9
Cc1noc(C)c1NC(=O)Nc1ccc2c(c1)C(=O)N([C@H](C)CO)C[C@@H](C)[C@@H](CN(C)Cc1ccc(C(=O)Nc3ccccc3N)cc1)O2	0.1	2.5	·	·	19.0*
O=C(NCCNc1ccc([N+](=O)[O-])cc1C(F)(F)F)c1cccc(F)c1	·	·	2.4	10.5	·
Cc1nnc(SCC(=O)N(C)C2CCCCC2)n1C	-0.2	55.2*	6.1	4.1	-1.5
Cc1c(C=C2C(=O)c3ccccc3C2=O)cc(C#N)n1C	·	·	·	3.2	·
SMILES	FGF22 binding	CASP6 VEID inh	NSD2 HMT inh	UCH37 DUB inh	SIRT5 block
O=C(CNCc1ccccc1)Nc1ccccc1-c1ccccc1	44.0*	2.4	-2.5	-1.4	-2.1
Cc1noc(C)c1NC(=O)Nc1ccc2c(c1)C(=O)N([C@@H](C)CO)C[C@H](C)[C@H](CN(C)Cc1ccc(Cl)c(Cl)c1)OCCCC[C@@H](C)O2	0.2	0.0	·	·	4.1
COc1ccccc1C(=O)NCCC(=O)Nc1ccc(OC(F)(F)F)cc1	42.5	-6.1	-5.6	6.4	101.5*
CN(C)CCCN(C(=O)c1ccco1)c1nc2ccc(F)cc2s1	0.0	1.9	5.3	3.4	18.6*
COc1cc(/C=C2\C(=N)N3N=C(S(C)(=O)=O)SC3=NC2=O)cc(OC)c1OCCOc1ccc(C)cc1	1.7*	30.6	39.1	2.5	20.0*
COc1cccc(NC(=O)N2CC(=O)N3[C@H](CO)[C@H](c4ccc(C#CCC5CCCC5)cc4)[C@H]3C2)c1	-0.7	0.8	·	·	22.2*
Cc1nn(-c2ccccc2)c(Cl)c1C=NNc1ccc(Cl)c(C(=O)O)c1	·	·	·	6.1	·
CCOc1ccc(CCNC(=O)c2cccc(S(=O)(=O)N3CCN(C(C)=O)CC3)c2)cc1OCC	-0.1	-1.3	-0.4	0.3	20.8*
CO[C@@H](CN(C)Cc1nccs1)[C@H](C)CN([C@@H](C)CO)S(=O)(=O)c1ccc(F)cc1	0.0	-1.1	·	·	-2.1
COC1OC2COC(c3ccccc3)OC2C(NC(C)=O)C1OC(C)=O (stereo not given)	45.1*	-12.9	-2.0	·	·
Cc1ccc(S(=O)(=O)N2[C@@H](c3ccccc3F)C(C(=O)O)=CC[C@H]2c2ccc(C(C)C)cc2)cc1	·	·	·	4.3	·
Cc1nonc1CC(=O)N1CCCC(C(=O)c2cccc(C(F)(F)F)c2)C1 (stereo not given)	46.0*	-6.6	-3.5	3.5	-0.7
O=[N+]([O-])c1cccc(-c2nc3ccc([N+](=O)[O-])cc3[nH]2)c1	0.9	0.9	2.5	3.8	2.2
COc1ccc(NC(=O)N(C)C[C@H]2Oc3ccc(NC(=O)Nc4ccc(F)cc4)cc3C(=O)N([C@H](C)CO)C[C@@H]2C)cc1	-0.1	2.9	·	·	-0.3
COc1ccc(/C=C(/NC(=O)c2ccccc2)C(=O)N2CCCC2)cc1OC	41.7	-0.2	-1.7	6.4	-1.7
CC(=O)c1ccccc1NS(=O)(=O)c1cccc2nonc12	0.1	1.7	-1.0	1.3	2.0
Fc1ccc(CCNC(=S)Nc2ccc(F)c(Cl)c2)cc1	1.9*	5.7	-4.7	-0.3	-4.0
O=C(NCCc1ccc(Cl)cc1)C1CCC(=O)N(C2CCCCCC2)C1 (stereo not given)	-0.3	28.6	-3.5	5.7	24.8*
NC(=O)c1ccc(-c2c(-c3ccccc3)sc3ccccc23)cc1	-0.1	-0.5	·	1.3	29.3*
CO[C@@H]1CN(C)C(=O)c2cc(NC(=O)C3CCCC3)ccc2OC[C@@H](C)N(C(=O)c2ccccc2)C[C@H]1C	-0.1	0.5	·	·	-0.3
C[C@H](CO)N1C[C@H](C)[C@@H](CN(C)Cc2ccc(-c3ccccc3)cc2)Oc2ncc(C#C[C@@H](C)O)cc2C1=O	0.0	-7.4	·	·	17.5*!

High-throughput results deposited in PubChem by several laboratories.
